Source: ChEMBL document CHEMBL4513216, “Probing the Open Global Health Chemical Diversity Library for Multistage-Active Starting Points for Next-Generation Antimalarials” (ACS Infect Dis, 2020)

Assay: Toxicity liver stage against HepG2, at 10uM
Type: cell-based
Set-up: test concentration 10 uM, cell line HepG2-A16-CD81EGFP
Details: human, HepG2-A16-CD81EGFP cells; read-out: INHIBITION
Outline: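 Uninfected HepG2-A16-CD81EGFP cells, 3 × 10^3 per well, 1536-well, plated on prespotted compound at 10 μM final, parasite-free screening media added to match infected plates; puromycin 10 μM positive, DMSO 0.5% negative; run in parallel with 48 h PbLuc assay at 37 °C, 5% CO2; viability by CellTiter-Glo luminescence, normalized to controls.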

SMILES	cytotoxicity at 10 µM [%]
Cc1ccc(-c2nc(CN3CCC(C(=O)N(C)C)CC3)cs2)o1	1.32
COc1ccccc1CN(C)C(=O)C[S+]([O-])Cc1cc(C)on1 (configuration not stated)	0.788
CN(CCc1ncnn1-c1ccccc1Cl)C1CCS(=O)(=O)C1 (configuration not stated)	9.53
Cc1nc(N)sc1C(=O)N[C@H]1CN(CCO)C[C@@H]1C1CC1	1.81
CCC(c1ccc(F)cc1F)S(=O)(=O)CCO (configuration not stated)	-137
O=C(NCc1nn(-c2ccccc2)c2c1CCC2)C1CC1	-8.36
c1ccc(CCN2CCN(c3ccc4nncn4n3)CC2)cc1	-11.7
CNc1cccc(C2CCN(C(=O)c3cccnc3)CC2)n1	-7.27
Cc1noc(-c2ccc(-n3ncc(C(=O)O)c3C)nc2)n1	0.748
Cc1ccccc1-n1nccc1NC(=O)CCOC(C)C	0
Cc1nnc(C(C)N2CCCN(Cc3noc(C4CC4)n3)CC2)o1 (configuration not stated)	-21.2
Cc1cccc2c1NC(c1cnc(C3CCC3)s1)NC2=O (configuration not stated)	5.11
Cc1cc2c(cc1NC(=O)NC(C)(C)C)OCO2	-1.47
O=C(Nc1cccc(CNCc2cccs2)c1)C1CCCC1	-4.59
COCCCn1cnnc1C(C)NC(=O)c1[nH]c2ccc(C)cc2c1C (configuration not stated)	2.52
COc1cc(-c2cc(OC)c(OC)c(OC)c2)ncn1	-2.31
CC(C)C(C(=O)N1CCC2(CC1)CN(C)C(=O)O2)c1ccccc1 (configuration not stated)	-53.6
CC(C(=O)NC(N)=O)N(C)CCCc1cc(-c2ccccc2)no1 (configuration not stated)	-8.63
COc1c(C)cnc(CN2CCC(N(C)C(C)C(N)=O)CC2)c1C (configuration not stated)	-3.38
COc1cccc(-c2noc3c2CN(c2nc(C)ncc2C)CC3)c1	45.1
CS(=O)(=O)N1CCc2[nH]cnc2C12CCN(C(=O)c1ccc[nH]1)CC2	-1.42
Cc1nn(C)c2c(NCc3cccnc3)nc(C3CC3)nc12	-9.84
COc1cc(CCC(=O)NC(C)(C)C)ccc1OCC(F)(F)F	-8.76

SMILES	cytotoxicity at 10 µM [%]
Cc1n[nH]cc1CNC1(c2ccc(F)cc2)CCCC1	9.56
CC(C)CN1CCCC2(CCN(c3ccc(C#N)cn3)C2)C1 (configuration not stated)	5.22
CCN(CC)C(=O)c1c(Cl)cnn1CC	-12.3
O=C(Nc1cccnc1)[C@H]1C[C@H]2CN(S(=O)(=O)C3CC3)C[C@@H]1O2	-71.8
CC(C(=O)N1CCC(Nc2cccnn2)CC1)n1ccnc1 (configuration not stated)	-9.44
Cc1nc(C)c(C(=O)N2CCc3nnc(C4CCCCN4C)n3CC2)o1 (configuration not stated)	1.9
CCN(CC)c1ncccc1CNCc1cc2ccccc2s1	4.43
CS(=O)(=O)Cc1noc(CN(Cc2ccco2)c2ccccc2)n1	-8.3
Cc1nn(C(C)C)c2cnn(CC(=O)N3CCSCC3)c12	5.86
Cn1cc(C2CC(=O)NC23CCN(C(=O)C2CC=CC2)CC3)cn1 (configuration not stated)	8.13
COc1ccc(-c2noc([C@@H]3C[C@@H](O)CN3C3CCN(C)CC3)n2)cc1	-1.16
CCOC(=O)CSc1ccc(-c2nc(CC)no2)cn1	-17.1
CN(CCOc1ccccc1)C(=O)Nc1cccn(C)c1=O	-11.3
Cc1ccc2cnn(CCC(=O)Nc3nc(C)c(C)s3)c2c1	2.57
CN1CCN(S(=O)(=O)c2ccc(C(=O)N3CC[C@@H](O)C3)cc2)CC1=O	2.7
CN1CCC(Cc2cnc3ccccc3c2)C1 (configuration not stated)	1.42
CC(C)(C)n1cc(C(=O)N2CCN(Cc3cccnc3)CC2)cn1	-7.51
CN(C)[C@@H]1CCN(c2ncccn2)[C@H]1Cc1cccnc1	-3.9
CC(=O)Nc1cc(C(C)(C)C)sc1C#N	10.3
O=C1N(CCc2ccccc2)CCCC12CCN(C(CO)CO)C2 (configuration not stated)	-3.25
OC(COCc1cccs1)CN1CCC(c2ccn[nH]2)CC1 (configuration not stated)	-2.66
CCN1CCC2(CCC1=O)CN(C1CCOCC1)CCN2C (configuration not stated)	-1.14
COCc1cnc2n1CCN(C1CCCC1)C2C (configuration not stated)	9.13

SMILES	cytotoxicity at 10 µM [%]
CCCN1CCN(C(=O)c2cnccn2)[C@H]2CS(=O)(=O)C[C@H]21	-19.8
C=C(C)CN(CC)S(=O)(=O)c1ccccc1C#N	-17.1
COCCN(Cc1nc2c(cnn2C)c(=O)[nH]1)C(C)COC (configuration not stated)	-4.6
N#CC1CCCN(S(=O)(=O)c2ccc(C(=O)NCC(F)F)cc2)C1 (configuration not stated)	6.74
O=S(=O)(NCCCn1cncn1)c1ccc2c(c1)OCCO2	5.38
Cc1ccccc1C(C(=O)N(C)CCc1cn[nH]c1)N(C)C (configuration not stated)	-5.86
Cn1cnc2c1CCN(Cc1csc(Cc3ccccc3)n1)C2	-5.4
CCc1nnc(CN(CC)C(=O)C2CC(=O)N(C3CC3)C2)o1 (configuration not stated)	-0.143
Cc1c(CN2CCC(C(=O)O)(n3ccnc3)CC2)oc2ccccc12	-4.86
O=c1[nH][nH]cc1-c1ccnc(NCCc2ccc(F)cc2)n1	3.44
CC(C)c1ncc2c(n1)CN(Cc1nc(-c3ccsc3)no1)CC2	2.05
CCOc1ccc(Cl)c(C(=O)NCCC(=O)Nc2ccccn2)n1	-3.13
O=C1C(NCc2ccccc2O)CCN1Cc1ccccc1 (configuration not stated)	-9.11
C1CN(CC2CC2)C(COCC2CC2)c2nnn(CC3CC3)c21 (configuration not stated)	-3.66
O=C(c1cncs1)N1CCOC(c2cc(CCO)[nH]n2)C1 (configuration not stated)	-0.49
Cc1ccc(CNC(=O)c2c[nH]nc2NC(=O)C2CCC2)cc1	2.05
CS(=O)(=O)N1CCOC(CNC(=O)c2cccc(C#N)c2)C1 (configuration not stated)	-5.69
CN(C)C(=O)Cc1ccccc1NCc1cccc2cccnc12	-1.81
CNC(=O)c1ccccc1NCc1ncnn1C	-0.393
Cn1cccc1CNC(=O)CCCc1nnc2ccccn12	-5.77
CC(C(=O)Nc1ccon1)n1ccc(C(F)(F)F)n1 (configuration not stated)	5.15
CC(C)(CNc1cn[nH]c(=O)c1Cl)c1ccc2c(c1)OCO2	6.67
Cc1nc(CO[C@H]2CN(C(=O)c3ccc[nH]3)[C@@H]3COC[C@H]23)cs1	-110

SMILES	cytotoxicity at 10 µM [%]
Cc1ccc(S(=O)(=O)NCC2COCc3c(C)nnn3C2)cc1F (configuration not stated)	-4.55
COCCC1(C(=O)O)CCCN(CCOCc2ccccc2)C1 (configuration not stated)	-12.3
O=C(c1ccc(Cl)cc1)N1CCn2c(nn(-c3ccc(Cl)cc3)c2=O)C1	10.9
COc1c(CNC2(c3noc(C)n3)CCC2)c(C)nn1C	4.2
O=C(Nc1cccnc1N1CCSCC1)c1ccc2c(c1)CCO2	-0.678
CC(=O)N1CCC(N2CCOC(CC3CCCCC3)C2)CC1 (configuration not stated)	6.46
Cc1cc(C)n(CC2CN(CC(=O)N3CCNC3=O)CCO2)n1 (configuration not stated)	-2.38
CCc1noc(CNCCn2cc(C)cn2)n1	-2.54
Cc1cccc(C(=O)N2C[C@@H]3COC[C@@H](CC(=O)N4CCCC4)[C@@H]3C2)n1	-120
O=S(=O)(c1cc(F)ccc1N1CC(n2cccn2)C1)C(F)(F)F	11.3
COC(=O)[C@H](C)NC(=O)Cc1c(C)nc2cc(=O)[nH]n2c1C	-1.51
N#Cc1cccc(CN2Cc3nccn3CC(CN3CCCC3)C2)c1 (configuration not stated)	-135
Cn1ccnc1C(O)c1ccccc1N1CCN(CC2CCCC2)CC1 (configuration not stated)	0.135
Cc1nn(C)c(Oc2cccnc2)c1NC(=O)C1CCCO1 (configuration not stated)	-8.78
Cc1cc(C)c(CNC(=O)NCc2ccc(F)c(C)c2)c(=O)[nH]1	-12.8
O=S1(=O)c2ccccc2C2(CCN(Cc3ccccc3)C2)N1CC1CC1 (configuration not stated)	16.3
O=C([C@@H]1CCO[C@@H]2CCN(Cc3cccnc3)C[C@H]21)N1CCCCO1	-1.17
CN(C)CCOCc1nnc2n1CCN(Cc1ccsc1)C2	3.02
Cc1ncsc1CN1CCN(C2CCOCC2)CC(C(N)=O)C1 (configuration not stated)	14.4
Cc1nn(C)c2ncc(NC(=O)N3CCNC(=O)C3)cc12	-5.81
CC(C)N1C[C@@H](CO)[C@H](c2ccccc2)S1(=O)=O	-1.94
COc1ccccc1C(=O)N1CCOCC1c1c(C)n[nH]c1C (configuration not stated)	-8.72
CC1CCN(CC(O)CNc2ccccn2)CC1 (configuration not stated)	11.4

SMILES	cytotoxicity at 10 µM [%]
CCC(NCc1ccccc1Cl)c1ccccc1OCC(=O)NC (configuration not stated)	13.3
CCCc1n[nH]c(C2CN(C(=O)CCc3cscn3)CCO2)n1 (configuration not stated)	-1.63
COc1c(C2CCCN2Cc2nccn2C)c(C)nn1C (configuration not stated)	3.06
CCn1cnnc1CNC(=O)N1CCOC(c2ccc(F)cc2)C1 (configuration not stated)	5.53
CC(C)c1nc2c(n1C)CCN(CC(=O)Nc1nncs1)C2	-10.1
COc1ccc(F)c(CN2CCCC(O)(CNCc3ccon3)C2=O)c1 (configuration not stated)	53.6
Cc1cc(C)c(C(=O)NC(CN2CCCC2)c2ccccc2)c(=O)[nH]1 (configuration not stated)	-2.57
CCC1CN(C(=O)CN2CCN(c3nccc(OC)n3)CC2)CCO1 (configuration not stated)	-6.21
Cc1ncnc2c1CCN(Cc1nccs1)CC2	9.91
CC(C)c1sc(Br)nc1C(=O)NCc1cccnc1	3.06
Cc1cc(CN(C)C(=O)c2cccc(N3CCCC3=O)c2)no1	0.376
C[C@@H](O)CNC(=O)c1nc(CC(=O)Nc2cccc(C(F)(F)F)c2)no1	8.35
COCCNc1ccccc1CNC(=O)NCc1ccc(C)s1	4.38
Cn1cc(C2=CCN(CCCOc3ccc(C(N)=O)cc3)CC2)cn1	6.39
CC(=O)N1CCCC(c2ccc(CO)c(-c3c(C)noc3C)n2)C1 (configuration not stated)	-4.09
CN(C)c1cccc(C(=O)N2CCCC2c2ncc3c(n2)CCNC3)c1 (configuration not stated)	-9.97
Cn1nc(N2CCCC(C(=O)Nc3nccs3)C2)ccc1=O (configuration not stated)	3.19
CNC(=O)N(Cc1c(F)cccc1F)C1CCCC1	8.23
N#CC1(NC(=O)c2c(F)ccc(OC(F)F)c2F)CCOCC1	-8.29
CN(Cc1nccn1C)CC1CCOc2ccccc2C1 (configuration not stated)	-2.77
